Compound activity as filed in PubChem BioAssay.
Shown are actives, neighbours in structure and some others; about 1.7% of the full set was active somewhere.
Vif imaging: HIV Vif inhibition | inhibition, % at 7.49 µM | 340,000 tested, 0.35% active | HEK293T cells, Vif self-association by quenched fluorescence, imaging, 24 h; in the data active means inhibition above about 50%, passing the limit was not always enough; inconclusive means no clear call, values can overlap the other calls; inactive means below about 31%
RanGTP-Impb inh: inhibitors of RanGTP-importin-beta interaction, primary screen, biochemical, FRET, CFP-Ran, YFP-importin-beta, homogeneous; cell-free CFP-Ran/YFP-importin-beta FRET ratio; inhibition, % (concentration not given with the values); 300,000 tested, 1.1% active;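 active means more than half of the replicate wells show a fall in the fluorescence ratio signal beyond about 16%, limit read from the data, passing the limit was not always enough; inconclusive means exactly half of the replicate wells pass the set limit; inactive means fewer than half of replicates pass the limit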;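 further: 0% = DMSO wells and 100% = Ran loaded with GDP instead of GTP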
Rce1 inh: inhibitors of yeast Ras-converting enzyme; calls only; Q03530; 290,000 tested, 0.27% active; AID 2563; yeast membranes, quenched prenylated peptide cleavage fluorescence;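 active means fall in fluorescence gain of 50% or more versus controls, with final raw signal at or below 3038400; inconclusive means same 50% fall but final raw signal above 3038400; inactive means fall in fluorescence gain under 50%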;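 further: plate controls were neutral control wells for no effect and wells lacking membranes for full effect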
Runt-CBFb FRET: Runt domain-CBFb interaction inhibition. AID 1496. Q01196+Q13951. Cerulean-Runt/Venus-CBFb FRET ratio 530/480, 1 h. inhibition, % at 20 µM. 220,000 tested, 0.46% active;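 active means inhibition over about 50% at 20 µM in the single-dose screen, limit read from the data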;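 further: 0% = DMSO wells and 100% = excess unlabeled CBFb competitor control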
Target sequence (Q01196 whole entry, looked up, the tested form may be a part): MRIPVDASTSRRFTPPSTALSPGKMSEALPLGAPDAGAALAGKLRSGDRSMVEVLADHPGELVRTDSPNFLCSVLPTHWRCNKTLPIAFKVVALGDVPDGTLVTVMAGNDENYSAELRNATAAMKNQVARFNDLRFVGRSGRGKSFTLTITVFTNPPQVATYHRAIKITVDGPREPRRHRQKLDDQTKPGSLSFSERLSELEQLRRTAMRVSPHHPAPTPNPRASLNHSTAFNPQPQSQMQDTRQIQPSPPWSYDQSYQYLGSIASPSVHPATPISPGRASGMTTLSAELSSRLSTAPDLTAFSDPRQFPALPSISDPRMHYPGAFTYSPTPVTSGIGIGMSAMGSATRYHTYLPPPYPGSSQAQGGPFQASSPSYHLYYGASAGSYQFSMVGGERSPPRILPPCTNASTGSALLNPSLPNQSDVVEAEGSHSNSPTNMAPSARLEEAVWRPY
Target sequence (Q13951 whole entry, looked up, the tested form may be a part): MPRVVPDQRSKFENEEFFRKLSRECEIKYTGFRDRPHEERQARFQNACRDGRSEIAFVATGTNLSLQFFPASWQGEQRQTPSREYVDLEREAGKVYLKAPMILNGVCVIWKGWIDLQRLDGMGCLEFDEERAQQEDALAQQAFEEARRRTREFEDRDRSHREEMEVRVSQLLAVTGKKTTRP
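Assay system: Cerulean-tagged RUNX1 Runt domain (FRET donor) fusion protein / Amount: 100 nM each of Venus-CBFb and Cerulean-Runt domain / Medium: Tris buffer pH 7.5 with salts and BSA / Also added: Venus-CBFb 100 nM / Schedule: 1 h complex formation plus 1 h compound treatment, room temperature / Signal: FRET fluorescence / Read-out: loss of energy transfer signal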
Runt-SMMHC FRET: inhibitors of human RUNX1 Runt domain binding to CBFb-SMMHC; Q01196+Q13951; Cerulean-Runt/Venus-CBFb-SMMHC FRET ratio 530/480, 1 h; inhibition, % at 20 µM; 220,000 tested, 0.74% active; AID 1434;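 active means mean inhibition across duplicate retests at 20 µM reaching about 50%, limit read from the data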;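 further: 0% = DMSO wells and 100% = wells with excess untagged CBFb-SMMHC; inhibitors lower the FRET ratio by blocking Runt binding to CBFb-SMMHC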
* hit, by the source's call; i = inactive; ? = inconclusive; / = not tested or not shown; + = active, no number.

SMILES	Vif imaging	RanGTP-Impb inh	Rce1 inh	Runt-CBFb FRET	Runt-SMMHC FRET
O=C(Nc1nc2ccccc2s1)c1cccc(S(=O)(=O)N2CCc3ccccc32)c1	-18	-3	i	2	3
O=c1oc2cc(O)ccc2cc1-c1ccccc1	4	140*	i	/	/
CC(C)C(=O)N1CCC1(C)C(=O)NCc1cc(Cl)ccc1F (stereo unspecified)	16	/	/	/	/
CC(=O)Nc1ccc(Cl)cc1C1COC(=O)C1=N (stereo unspecified)	1	19*	+	-6	-8
COc1ccc(CNC(=O)CCCNS(=O)(=O)c2cccc3nonc23)cc1	2	63*	i	-1	0
Cc1nc2nc(-c3cccs3)cn2nc1C	3	57*	i	-4	-105
COC(=O)c1cnn2c3c(c(C)nc12)CCCC3	2	-1	+	-2	-4
COc1ccc(O[C@H]2C=C[C@@H](c3ccccc3)O[C@@H]2CO/N=C(\C)CCN2CCCCc3nc(C)c(C)cc32)cc1	/	/	/	-2	-6
Cc1cccn2c(=O)c3cc(C(=O)NCC4CCCO4)c(=N)n(CCc4ccccc4)c3nc12 (stereo unspecified)	-5	176*	i	/	/
O=C1C(=O)N(CCN2CCOCC2)C(c2cccnc2)/C1=C(/O)c1ccccc1 (stereo unspecified)	/	4	i	/	/
Cc1ccc2nc(-c3ccccc3)cn2c1	1	2	+	-3	2
Cc1c(Cc2ccccc2)c(=O)oc2cc(OCC(=O)N3CCC(C(=O)O)CC3)ccc12	-5	1	/	/	/
O=C(C(Cc1ccccc1)N1C(=O)c2ccccc2C1=O)N1c2ccccc2CCc2ccccc21 (stereo unspecified)	-3	-1	+	0	-3
CCCCn1nc(C(=O)Nc2cc(S(=O)(=O)N(C)C)ccc2C)c2ccccc2c1=O	-5	-1	i	0	-1
CCc1nc2ccc(C(=O)N3CCN(C(=O)c4ccco4)CC3)cn2c1N(C)C(=O)COc1ccccc1	4	/	/	/	/
COc1cc(/C=C/C(=O)OCC(=O)N(C)Cc2ccccc2)ccc1O	51*	/	/	/	/
O=C(Nc1nc2ccsc2c(=O)s1)c1ccco1	-1	4	i	8	16
N#Cc1c(C(F)(F)F)cc(-c2ccco2)nc1SCc1ccncc1	+	-2	i	13	7
O=C(Nc1ccccc1N1CCOCC1)C1CCN(S(=O)(=O)c2ccc(F)cc2)CC1	4	-2	+	-2	-1
Cc1ccc(CNC(=O)c2cc3c(=O)n4ccccc4nc3n(Cc3ccco3)c2=N)cc1	-2	78*	i	88*	39
CCOc1ccc(N2C(=O)/C(=C/c3cccs3)N(CC(=O)OC)C2=S)cc1	97*	-3	i	-3	0
COc1cc(S(=O)(=O)N2CCOCC2)ccc1NC(=O)COC(=O)c1ccc(Cl)nc1	5	/	/	/	/
O=C(O)CCC(=O)Nc1ccc(Br)c(Cl)c1	0	-2	i	100*	3
N=c1c(C(=O)NCCN2CCOCC2)cc2c(=O)n3ccccc3nc2n1Cc1ccc(F)cc1	3	127*	i	/	/
COCCCn1c(=N)c(C(=O)NCc2ccc3c(c2)OCO3)cc2c(=O)n3cccc(C)c3nc21	-8	/	/	/	/
SMILES	Vif imaging	RanGTP-Impb inh	Rce1 inh	Runt-CBFb FRET	Runt-SMMHC FRET
O=C/C(=C\Nc1ccc(S(=O)(=O)CCO)cc1)c1nc2cc(Cl)ccc2o1	18	22*	i	-4	-6
COc1ccccc1C(=O)NCCC(=O)N1CC(C)OC(C)C1 (stereo unspecified)	-3	/	/	/	/
CCCn1c(C)cc(C(=O)COc2ccc(-c3nnco3)cc2)c1C	0	-4	/	-2	1
CC(=O)N1CC=C2C(C#N)=C(N)C(C#N)(C#N)[C@H](c3ccoc3)[C@H]2C1	-4	-4	i	8	10
CC(C)Cn1nc(NC(=O)C2CCCO2)c2cc3ccccc3nc21 (stereo unspecified)	-3	27*	i	21	39
O=C(CSc1n[nH]c(=O)[nH]c1=O)N/N=C/C=C/c1ccccc1	2	0	i	2	0
Cc1cnc(CNC(=O)c2csc([C@H]3C[C@H](O)[C@@H](CO)O3)n2)cn1	11	/	/	/	/
CCc1ccc(S(=O)(=O)Nc2ccc(-c3ccc4nnc(C)n4n3)cc2)s1	70*	/	/	/	/
COc1ccc(C2=Cc3ccc(OC(C)=O)cc3OC2)cc1	6	/	/	/	/
Cc1ccc(-c2cc(C(=O)NCc3ccccn3)c3ccccc3n2)cc1	59*	?	i	-7	1
CC(=O)Nc1ccc(NC(=O)c2ccccc2Nc2ccccc2)cc1	14	-1	i	/	/
O=C(COc1ccccc1)N[C@@H]1c2ccccc2CC[C@@H]1O	-5	/	/	/	/
CNc1cc(NS(=O)(=O)c2ccc(N)cc2)nc(NC)n1	53*	/	/	/	/
N#C/C(=C\c1ccccc1)C(=O)Nc1ccccn1	7	49*	i	/	/
CCC1(C)Cc2c(sc(NC(=S)NC(=O)c3ccccc3)c2C#N)CO1 (stereo unspecified)	-7	3	/	46	21
Cc1c(CCCl)c(Cl)n2c(nc3ccccc32)c1C#N	61*	/	/	/	/
N#C/C(=C\c1cn(CCOc2ccccc2)c2ccccc12)C(=O)NCc1ccco1	15	7	i	-18	-10
COC(=O)c1c(C#N)c(N)nc2c1CCC2	0	66*	i	96*	62*
COc1ccc(/C=C2\CCCc3c2nc2ccccc2c3C(=O)O)cc1OC	/	37*	i	12	81*
CCCn1c(C)cc(C(=O)COC(=O)c2cc(=O)[nH]c3ccccc23)c1C	-6	/	/	/	/
COc1cc(C2=NOC(C(=O)NCc3ccc(F)cc3)C2)cc(OC)c1OC (stereo unspecified)	60*	1	i	-1	16
COc1cc(C(=O)NCCCNc2nc3cc(C)c(C)cc3cc2C#N)cc(OC)c1OC	2	50*	i	/	18
CCCCN(C(=O)CSc1ncnc2sccc12)c1c(N)n(Cc2ccccc2)c(=O)[nH]c1=O	-1	/	/	/	/
Cc1cc(NCc2ccccn2)n2c(nc3ccccc32)c1C#N	4	96*	i	/	/
N#Cc1c(N)n(CCNC(=O)c2cccs2)c2nc3ccccc3nc12	24	64*	i	105*	58*
OCc1ccnc2c(O)cccc12	3	-1	i	46	-6
COC(=O)c1ccc(C(=O)OC)c(NC(=S)N2CCCC2)c1	28	11	i	/	/
O=C1C2CC=CCC2C(=O)N1c1ncn[nH]1 (stereo unspecified)	10	39*	i	0	-8
